Assay [1] concerns the target T1, Aromatase (Homo sapiens, UniProt P11511).
T1 sequence (P11511 whole entry): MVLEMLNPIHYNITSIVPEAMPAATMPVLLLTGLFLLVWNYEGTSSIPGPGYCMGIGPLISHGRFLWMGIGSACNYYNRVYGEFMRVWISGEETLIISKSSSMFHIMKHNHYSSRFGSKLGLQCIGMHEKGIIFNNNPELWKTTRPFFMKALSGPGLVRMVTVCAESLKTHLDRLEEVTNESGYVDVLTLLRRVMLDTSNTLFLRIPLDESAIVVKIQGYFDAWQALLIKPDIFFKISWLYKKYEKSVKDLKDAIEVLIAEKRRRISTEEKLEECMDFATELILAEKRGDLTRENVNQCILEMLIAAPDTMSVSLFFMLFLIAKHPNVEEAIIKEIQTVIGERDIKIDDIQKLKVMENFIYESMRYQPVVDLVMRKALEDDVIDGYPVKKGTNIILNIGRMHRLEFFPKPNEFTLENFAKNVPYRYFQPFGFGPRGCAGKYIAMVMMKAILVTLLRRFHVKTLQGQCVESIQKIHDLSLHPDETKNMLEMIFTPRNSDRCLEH
In words: Inhibition of recombinant human aromatase at 1 uM preincubated for 10 mins followed by substrate and beta-NADP+ addition and measured for 60 mins by fluorimetric assay relative to letrozole. As to conditions: 1 h. The method in brief:
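Fluorimetric kit assay with recombinant human aromatase plus NADPH generating system; compounds at 1 µM final (from 5X in ACN; solvent 0.5% ACN), preincubated 10 min at 37°C.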

Assay [2] relates to MCF7. The experiment in a line: Cytotoxicity against human MCF7 cells assessed as cell metabolic activity after 24 hrs by MTT assay relative to control. In kind it is functional. The gist of the method: (§1)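 MCF7 cells in DMEM high glucose with 10% FBS, 1% pen/strep, seeded 1x10⁴/well, adhered 24 h, then treated 0-250 µM for 24, 48 or 72 h. MTT (1 mg/ml, 1:10 in fresh medium) 4 h at 37°C, 5% CO₂; formazan dissolved in DMSO, OD 540 nm. Expressed as % of DMSO-treated cells (final DMSO <0.2%); three experiments in triplicate (n=9).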
A general note: Tetrazolium assays rely on reduction of a dye to a coloured formazan, in cell work by metabolically active cells.

Assay [3] concerns the target T1, Aromatase. In words: Inhibition of recombinant human aromatase preincubated for 10 mins followed by substrate and beta-NADP+ addition and measured for 60 mins by fluorimetric assay. The method in brief:
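Recombinant human aromatase with NADPH generating system, preincubated 10 min at 37°C with inhibitor at 0.01-100 µM final (5X stocks 0.05-500 µM in ACN). Fluorogenic substrate/β-NADP+ added; fluorescence Ex/Em 488/527 nm kinetic 60 min. IC50 from fitted multi-point dose-response curves; mean of triplicate ± RSD.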

The subject of assay [4] is MCF7. The experiment in a line: Cytotoxicity against human MCF7 cells assessed as reduction in cell viability at 100 uM after 24 to 72 hrs by MTT assay. In kind it is functional, cell-based. The gist of the method:
as §1

For assay [5], the system named is MCF7. The experiment in a line: Cytotoxicity against human MCF7 cells assessed as LDH release up to 250 uM after 24 hrs by CytoTox 96 Non-Radioactive assay relative to control. Type of assay: functional. The gist of the method:
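MCF7 cells (DMEM high glucose, 10% FBS, 1% pen/strep) seeded 1x10⁴/well, adhered 24 h, then exposed to 0-250 µM for 24 h. Supernatants centrifuged 450xg 4 min; LDH measured by 30-min coupled INT-to-formazan reaction, absorbance 490 and 690 nm. %LDH released = [(A490–B690)/(C–B)]×100, C = positive control cell lysate.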
A general note: LDH leaks from cells whose membrane has failed.

The subject of assay [6] is MCF7. The experiment in a line: Cytotoxicity against human MCF7 cells assessed as cell metabolic activity at 10 uM after 48 hrs by MTT assay relative to control. In kind it is functional. The gist of the method: as §1
Assay [7] deals with MCF7. In words: Cytotoxicity against human MCF7 cells assessed as active metabolizing cells at 250 uM after 48 hrs by MTT assay relative to control. In kind it is functional. The method in brief: as §1
In assay [8] the test system is MCF7. In words: Cytotoxicity against human MCF7 cells assessed as reduction in cell viability after 72 hrs by MTT assay. In kind it is functional, cell-based. The gist of the method:
as §1

The subject of assay [9] is MCF7. In words: Cytotoxicity against human MCF7 cells assessed as cell metabolic activity at 250 uM after 24 hrs by MTT assay relative to control. Type of assay: functional. The method in brief:
as §1

For assay [10], the system named is MCF7. In words: Cytotoxicity against human MCF7 cells assessed as active metabolizing cells at 100 uM after 48 hrs by MTT assay relative to control. In kind it is functional. The gist of the method:
as §1

Consider 13 compounds from ChEMBL document CHEMBL4312030, “Synthesis, biological evaluation, and docking study of indole aryl sulfonamides as aromatase inhibitors” (Eur J Med Chem, 2020).

Calls of active or inactive are those of the source. The rule behind the calls is not given here.

As to `O=S(=O)(NCc1ccc2[nH]ccc2c1)c1ccccc1`, the inhibition (as a rule, the drop in the measured response relative to a control, in per cent) at 1 µM at Aromatase [1] turned out to be 20.7%.
With `Cc1ccc(S(=O)(=O)Nc2ccc3[nH]ccc3c2)cc1[N+](=O)[O-]`, on Aromatase [1], the inhibition at 1 µM stood at 12.8%.
On the same count and under the same terms, the value for `N#Cc1ccc(S(=O)(=O)NCCc2c[nH]c3ccccc23)c(Cl)c1` was 19.7%.
On to `O=S(=O)(Cc1ccccc1)NCCc1c[nH]c2ccccc12`, for which the results for the Activity in the assay on MCF7 [2], in the assay on MCF7 [5] and with MCF7 [6] were 45%, 35 - 40% and 40 - 45%, respectively. For the same compound, the inhibition at 1 µM on Aromatase [1] turned out to be 75.2%. Besides, at Aromatase [3], the IC50 (as a rule, the concentration that gives 50% inhibition) was found to be 750 nM. In addition, the inhibition result in the assay on MCF7 [4] is “Active”.
In the case of `Cc1ccc(S(=O)(=O)NCCc2c[nH]c3ccccc23)cc1[N+](=O)[O-]`, the inhibition at 1 µM on Aromatase [1] is 30.6%.
In the case of `O=S(=O)(NCCc1c[nH]c2ccccc12)c1ccccc1`, the Activity was 45% in the assay on MCF7 [2], 35 - 40% with MCF7 [5] and 40 - 45% in the assay with MCF7 [6]. The inhibition at 1 µM on Aromatase [1] came out at 110%. Moreover, the IC50 on Aromatase [3] turned out to be 200 nM. Further, the inhibition entry in the assay with MCF7 [4] was “Active”.
For the compound `Cc1ccc(S(=O)(=O)NCc2ccc3[nH]ccc3c2)cc1`, the inhibition at 1 µM at Aromatase [1] came out at 33.4%.
Regarding `Cc1ccc(S(=O)(=O)NCCc2c[nH]c3ccccc23)cc1`, the inhibition at 1 µM on Aromatase [1] turned out to be 43.5%.
Still for that read-out and setting: the value for `O=S(=O)(Cc1ccccc1)Nc1ccc2cc[nH]c2c1` was 15.3%; that for `O=[N+]([O-])c1cccc(S(=O)(=O)Nc2ccc3cc[nH]c3c2)c1` was 18.6%.
On to `Cc1ccc(S(=O)(=O)Nc2ccc3cc[nH]c3c2)cc1`, for which the Activity in the assay on MCF7 [2] is recorded as 45%; in the assay on MCF7 [7], 22.08%; with MCF7 [9] it was 36.63%; with MCF7 [10], 20.78%; in the assay on MCF7 [5] it was 35 - 40%; in the assay with MCF7 [6], 40 - 45%. Further, in the assay with MCF7 [8], the inhibition entry was “Dose-dependent effect”. Moreover, the inhibition at 1 µM at Aromatase [1] amounted to 83.2%. Moreover, the IC50 at Aromatase [3] was found to be 490 nM.
In the case of `O=S(=O)(Cc1ccccc1)Nc1ccc2[nH]ccc2c1`, the Activity in the assay with MCF7 [2] is recorded as 45%; in the assay on MCF7 [7], 20.08%; in the assay on MCF7 [9], 38.62%; in the assay on MCF7 [10] it was 19.53%; with MCF7 [5], 35 - 40%; in the assay on MCF7 [6], 40 - 45%. Besides, in the assay with MCF7 [8], the inhibition result was “Dose-dependent effect”. On Aromatase [1], the inhibition at 1 µM came to 129%. In addition, the half-inhibitory concentration (IC50) at Aromatase [3] amounted to 160 nM.
With `O=S(=O)(Cc1ccccc1)NCc1ccc2[nH]ccc2c1`, the inhibition at 1 µM at Aromatase [1] was determined as 16.4%.
